Screening data: PubChem, several laboratories
Rad51 HR inh = Rad51 (human) homologous recombination inhibition. Q06609. inhibition, % at 10 µM. 0.085% of 200,000 active. hRad51 DNA strand exchange, fluorescence dequenching;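 active = inhibition above 40% at the single screening dose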;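 also: 0% = DMSO control wells and 100% = blanks with heterologous ssDNA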
Target sequence (Q06609 whole entry, looked up): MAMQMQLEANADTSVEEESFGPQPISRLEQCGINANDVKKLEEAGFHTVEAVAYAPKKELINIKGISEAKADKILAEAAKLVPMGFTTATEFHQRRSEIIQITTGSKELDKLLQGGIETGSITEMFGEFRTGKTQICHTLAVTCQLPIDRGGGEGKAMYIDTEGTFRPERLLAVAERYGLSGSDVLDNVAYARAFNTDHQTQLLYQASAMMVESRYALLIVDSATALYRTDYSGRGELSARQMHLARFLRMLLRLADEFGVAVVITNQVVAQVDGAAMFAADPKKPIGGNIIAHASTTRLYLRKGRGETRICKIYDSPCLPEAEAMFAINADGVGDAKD
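System: hRad51 filaments on single-stranded DNA; reagent: Fluorescein- and BHQ1-tagged 47-mer duplex; compound dosing: one concentration, 10 µM final; timing: filaments 15 min 37 °C, then compound 30 min; measured by: fluorescein emission 520 nm, excitation 485 nm; benchmarks: per-plate controls and blanks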
MT stabilizer = stabilizes microtubules in HeLa cells; HeLa tubulin immunostaining HCS, 24 h; share of cells brighter than vehicle mean+2SD; % tubulin-high responders, % at 10 µM; 0.83% of 200,000 active; AID 2205;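 active = plate Z-score above 3 for both tubulin-high and condensed-nucleus cell shares, with cell loss under 80%, at 10 µM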;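 also: anti alpha tubulin signal scored within the nucleus-defined area of each cell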
b-catenin transl = modulators of beta-catenin nuclear translocation; 0.3% of 190,000 active; nuclear translocation activity, % at 5 µM; HeLa beta-catenin nuclear translocation, immunofluorescence imaging; AID 1665;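 active = nuclear translocation activity above 50% at 5 µM, with a well cell count of 50 or more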;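 also: per-cell ratio of nuclear to cytoplasmic median beta-catenin stain intensity; plate controls were DMSO negative control for no effect and GSK-3 inhibitor IX positive control for full effect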
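System: HeLa cells, endogenous beta-catenin; compound dosing: 5 µM primary single dose, 0.1% DMSO, 0.02–20 µM confirmation series; incubation: 24 h compound exposure at 37°C, 5% CO2; signal: beta-catenin immunofluorescence imaging with DAPI; evaluation: % activation, nuclear-to-cytoplasmic median beta-catenin signal ratio per cell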
TbHK1 inh = blocks Trypanosoma brucei hexokinase 1 activity | recombinant TbHK1, G6PDH-coupled NADH A340 | inhibition, % at 10 µM | 0.11% of 220,000 active;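 active = inhibition of 50% or more in the single-dose primary screen; inactive = inhibition below 50%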
Dynein cargo inh = dynein cargo transport inhibition; 3617.4 mouse cells, GR-EGFP nuclear translocation imaging; test concentration mostly 20 µM; stimulated with dexamethasone, 1 µM; active compounds read low; z-score, hits read low; 0.47% of 220,000 active; AID 1381;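 active = plate z-score of nuclear minus cytoplasmic receptor signal below a set negative limit, without overly bright fluorescence or cell loss, cut at about -3.5 in these data, passing the limit was not always enough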;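 also: z-score of nuclear minus cytoplasmic ring GR-EGFP intensity difference per well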
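medium = tetracycline-free induction medium containing charcoal-stripped FBS | also added = 1.0 µM final dexamethasone stimulus | schedule = 48 h induction, 1 h compound, 30 min dex at 37 °C | technique = fixed, Hoechst-stained cells imaged at 10x for EGFP | measure = GR-EGFP nuclear translocation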
Active calls of the source: *; / = not tested or not shown. A selection: hits, their analogues and other compounds. The true share with any hit is near 1.5%.

SMILES	Rad51 HR inh	MT stabilizer	b-catenin transl	TbHK1 inh	Dynein cargo inh
Cc1ccc(-c2nc(NC(=O)c3nn(C)cc3[N+](=O)[O-])sc2C)cc1C	/	49	32	-17	-2.1
CCOC(=O)c1oc2nc3c(cc2c1N)CCCC3	11	/	0	-31	0.63
CCn1c(=O)c(=O)[nH]c2cc(C(=O)NC3CCCc4ccccc43)ccc21 (stereo unspecified)	1	29*	-4	-12	-0.68
COC(=O)c1ccccc1NC(=S)N(Cc1ccc2c(c1)OCO2)Cc1cc2ccc(OC)cc2[nH]c1=O	/	2	-1	-20	-0.49
CCC(=NCCc1c(C)[nH]c2ccccc12)C1=C(O)CC(c2ccccc2)CC1=O (stereo unspecified)	-3	15*	80*	23	1.8
CCOC(=O)C(C)Sc1nc2c(cnn2-c2ccc(C)cc2)c(=O)[nH]1 (stereo unspecified)	4	43*	1	-4	0.72
Cc1ccc2c(c1)COc1c3ccc(C(=O)N[C@@H](CO)C(C)C)cc3nn1-2	-30	/	1	-28	-0.4
O=C(Cc1ccc(-n2cccc2)cc1)NCc1ccccc1Cl	3	25*	63*	7	-0.0011
Cc1ccc(C2C(C#N)=C(N)N(N(C)C)C3=C2C(=O)CCC3)cc1 (stereo unspecified)	2	3	/	24	-0.088
CC(CN1CCOCC1)OC(=O)Cc1ccc(Cl)cc1 (stereo unspecified)	/	2	0	-5	-0.8
CSc1nc(Oc2ccc3ccccc3c2)c2sccc2n1	0	41*	86*	-5	0.48
Cc1ccc(-c2cc(C(=O)Nc3cc(C)on3)c3ccccc3n2)cc1	/	2	-1	22	-0.21
COc1ccc(-c2n(Cc3ccccc3)c3ccccc3[n+]2Cc2ccccc2)cc1	-102	11*	0	-7	-0.42
C=CCn1c(COc2ccccc2)nnc1SCC(=O)Nc1ccc(S(N)(=O)=O)cc1	-5	4	-2	6	2.4
Cc1ccc2nc(/C(C#N)=C/c3cn[nH]c3-c3ccc(F)cc3)[nH]c2c1	-1	36*	100*	-23	2.3
COc1ccc(NC(=O)c2cc(C)n(Cc3cccs3)c2C)cc1	17	/	0	-10	-0.76
O=c1[nH]c(NCc2ccco2)nnc1Cc1ccccc1Cl	10	59*	3	-2	-0.29
Cc1nn(-c2ccccc2)c2[nH]c(=O)c(CNc3ccc(N4CCOCC4)cc3)cc12	3	52*	1	-3	-0.31
CC(=O)Nc1nc(C)c(C(C)C)s1	-4	/	4	-3	0.31
COC(=O)C1=C(C)N(Cc2ccco2)C(=O)/C1=C\c1ccc(N(C)C)cc1	-17	4	-2	26	1.3
N#Cc1c(NC(=O)c2ccccc2)sc2c1CCC2	1	33*	/	-8	1.6
COC(=O)C1CCN(c2c([N+](=O)[O-])cc(C(F)(F)F)cc2[N+](=O)[O-])CC1	15	1	0	-1	0.057
COCCOC(=O)c1[nH]c2c(c1C)C(=O)CC(c1cc(OC)ccc1OC)C2 (stereo unspecified)	-6	4	1	-7	0.29
CC(C)CC(NC(=O)C(NC(=O)OC(C)(C)C)C(C)C)C(=O)NC(CCC(=O)OCc1ccccc1)C(N)=O (stereo unspecified)	5	4	0	-8	-0.47
COc1cc(C(=O)N2CCN(c3cccc(C)c3C)CC2)cc(OC)c1OC	4	13	64*	-6	-0.76
SMILES	Rad51 HR inh	MT stabilizer	b-catenin transl	TbHK1 inh	Dynein cargo inh
O=C(CSc1n[nH]c(-c2cccs2)n1)N1CCCc2ccccc21	0	2	-2	0	-0.41
Cc1ccc(C(=O)Nc2nc(C)c(C(=O)Nc3ccc4c(c3)CCC4)s2)cc1	11	3	183*	-13	-0.0068
Cc1ccc(C=Nc2ccccc2C(N)=O)cc1	2	31*	/	-15	0.058
COCCCNC(=O)c1cccc(C(=O)NCCCOC)c1	0	4	-3	1	-0.56
Cc1c(C(=O)OC2CCCC2)[nH]c2c1C(=O)CC(c1ccco1)C2 (stereo unspecified)	2	10	132*	2	-0.72
Cc1cc(C)n(-c2nc3c(c(=O)[nH]c(=O)n3C)n2CCc2ccccc2)n1	-1	41*	-2	3	0.15
C/C(=N\NC(=S)Nc1ccc(F)cc1)c1ccc2c(c1)OCCO2	2	22*	/	21	0.34
O=C(NCc1ccco1)C1CC(c2ccc(Cl)c(Cl)c2)=NO1 (stereo unspecified)	0	2	1	1	-0.02
